Assay results from different studies.
Compare with care: the assays were run in different laboratories. pIC50: −log10 of the molar value. Values after ≈ are worked out from the molar mass of the structure shown.
Organism: Enterococcus faecalis

SMILES | test | system | conditions | quantity | value
CC1(C)S[C@@H]2[C@H](NC(=O)[C@H](N)c3ccccc3)C(=O)N2[C@H]1C(=O)O | microbial growth, well diffusion | ATCC29212 | 60000 µg/mL | inhibition zone | 26 mm
CCCCCCCCCCCCCCCC(=O)NS(=O)(=O)OC1CCN(C(=O)OC(C)(C)C)CC1 | microbial growth, broth dilution | ATCC33186 | – | MIC | 25 µg/mL (≈ 48.2 µM)
CC(C)C(C)CCCCCCCCCCCc1cc(O)cc(O)c1 (stereo not shown) | microbial growth | ATCC29212 | – | pIC50 | 4.88
CCCCCCCCCCCCCCCC(=O)NS(=O)(=O)Oc1ccc(C)cc1 | microbial growth, broth dilution | ATCC33186 | – | MIC | 12.5 µg/mL (≈ 29.4 µM)
CCCCCCCC/C=C\CCCCCCCC(=O)C(F)(F)P(=O)(O)O | microbial growth | ATCC33186 | – | MIC | 6.25 µg/mL (≈ 15.8 µM)
CCC(CCCCCCCCCCc1cc(O)cc(O)c1)C(C)C (stereo not shown) | microbial growth | ATCC29212 | – | pIC50 | 5.03
CCCCCCCCCCCCCCCC(=O)NS(=O)(=O)OC1CCOCC1 | microbial growth, broth dilution | ATCC33186 | – | MIC | 25 µg/mL (≈ 59.6 µM)
O=C(CCCCCCCCCCOc1ccccc1)NP(=O)(O)O | microbial growth | ATCC33186 | – | MIC | 100 µg/mL (≈ 280 µM)
COc1ccc(CNO)c(C)c1 | microbial growth | ATCC19433 | 8 h | MIC50 | < 80 µg/mL
CCCCCCCC(=O)CP(=O)(O)O | microbial growth | ATCC33186 | – | MIC | > 200 µg/mL
CC1(C)S[C@@H]2[C@H](NC(=O)COc3ccccc3)C(=O)N2[C@H]1C(=O)O | microbial killing | – | drug-resistant strain, clinical isolate | MBC | > 128 µg/mL
COc1ccc(OS(=O)(=O)NC(=O)CCCCc2ccccc2)cc1 | microbial growth | ATCC33186 | – | MIC | > 200 µg/mL
CC(C)CCCCCCCCCCCCc1cc(O)cc(O)c1 | microbial growth | ATCC29212 | – | pIC50 | 4.09
